Results on 22 compounds are retold here after ChEMBL document CHEMBL1124912, “Inhibition of human leukocyte elastase. 3. Synthesis and activity of 3'-substituted cephalosporins” (J Med Chem, 1990).

The target of assay [1] is T1, Neutrophil elastase (Homo sapiens) (UniProt P08246).
T1 sequence (whole entry): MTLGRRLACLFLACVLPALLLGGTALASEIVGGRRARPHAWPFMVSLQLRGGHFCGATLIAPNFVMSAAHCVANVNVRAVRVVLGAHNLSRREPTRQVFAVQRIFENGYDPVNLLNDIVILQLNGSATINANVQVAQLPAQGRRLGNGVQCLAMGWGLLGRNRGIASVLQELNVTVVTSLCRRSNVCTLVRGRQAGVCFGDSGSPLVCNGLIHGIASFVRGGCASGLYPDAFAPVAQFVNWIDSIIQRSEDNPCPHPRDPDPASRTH
Put plainly: Second-order rate constant for time-dependent inactivation of Human Leukocyte Elastase for 15 min. The method, boiled down:
(§1)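 Inactivation of HLE by inhibitor was followed over 15 min. The second-order rate constant was expressed as k_obs/[I] (M^-1 s^-1). Where inhibition was not time-dependent, Ki was instead calculated from the initial velocity.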

In another assay the target is T2, Neutrophil elastase (Homo sapiens, UniProt P08246).
T2 sequence (P08246 whole entry): T1 sequence (whole entry)
The experiment in a line: In vitro inhibitory activity against human leukocyte elastase (HLE). The method, boiled down: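 HLE at 1 μg/mL mixed with inhibitor, with enzyme activity read 2 min after mixing. IC50 (μM) is the inhibitor concentration that cuts HLE activity by 50%.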

Assay [2] concerns the target T1, Neutrophil elastase (Homo sapiens). The experiment in a line: Second-order rate constant for time-dependent inactivation of HLE for 15 min. A digest of the protocol:
as §1

For assay [3] the target is unchanged.

SMILES strings stand for the structures.

`CO[C@H]1C(=O)N2C(C(=O)OC(C)(C)C)=C(COC(=O)c3ccccc3)CS(=O)(=O)C12` (stereo partly specified) displayed a k obs / 1 in assay [1] of 32500 M⁻¹ s⁻¹.
Compound `CCOC(=S)SCC1=C(C(=O)OC(C)(C)C)N2C(=O)[C@H](OC)C2S(=O)(=O)C1` (stereo partly specified) returned an IC50 at Neutrophil elastase of 1820 nM. Further, the k obs / 1 in assay [1] was determined as 4300 M⁻¹ s⁻¹.
`CO[C@H]1C(=O)N2C(C(=O)OC(C)(C)C)=C(CCl)CS(=O)(=O)C12` (stereo partly specified) yielded a k obs / 1 in assay [1] of 14900 M⁻¹ s⁻¹.
On to `CO[C@H]1C(=O)N2C(C(=O)OC(C)(C)C)=C(CSc3nnnn3C)CS(=O)(=O)C12` (stereo partly specified), for which it took 1620 nM to reach half-maximal inhibition on Neutrophil elastase (IC50). Also, in assay [1], the k obs / 1 was 15000 M⁻¹ s⁻¹.
With `CO[C@H]1C(=O)N2C(C(=O)OC(C)(C)C)=C(C[S+]([O-])c3ccccc3)CS(=O)(=O)C12` (stereo partly specified), the midpoint of inhibition at Neutrophil elastase, the IC50, lay at 910 nM. Besides, the k obs / 1 in assay [2] came to 16800 M⁻¹ s⁻¹.
Compound `CO[C@H]1C(=O)N2C(C(=O)OC(C)(C)C)=C(CSc3nnnn3CC(=O)O)CS(=O)(=O)C12` (stereo partly specified) returned a k obs / 1 in assay [1] of 3700 M⁻¹ s⁻¹.
Compound `CO[C@H]1C(=O)N2C3=C(COC3=O)CS(=O)(=O)C12` (stereo partly specified) came in with an IC50 on Neutrophil elastase of 57800 nM. The k obs / 1 in assay [1] was determined as 46 M⁻¹ s⁻¹.
For the compound `CO[C@H]1C(=O)N2C(C(=O)OC(C)(C)C)=C(C)CS(=O)(=O)C12` (stereo partly specified), the k obs / 1 in assay [2] came to 1630 M⁻¹ s⁻¹.
`CO[C@H]1C(=O)N2C(C(=O)OC(C)(C)C)=C(CSc3nc[nH]n3)CS(=O)(=O)C12` (stereo partly specified): the k obs / 1 in assay [1] came out at 3500 M⁻¹ s⁻¹.
`CO[C@H]1C(=O)N2C(C(=O)OC(C)(C)C)=C(COC(C)=O)CS(=O)(=O)C12` (stereo partly specified) showed a k obs / 1 in assay [3] of 12700 M⁻¹ s⁻¹. This compound showed an IC50 on Neutrophil elastase of 1330 nM.
On to `CO[C@H]1C(=O)N2C(C(=O)OC(C)(C)C)=C(COC(N)=O)CS(=O)(=O)C12` (stereo partly specified), for which, in assay [2], the k obs / 1 was determined as 10800 M⁻¹ s⁻¹.
On Neutrophil elastase, `CO[C@H]1C(=O)N2C(C(=O)OC(C)(C)C)=C(CSc3nc(=O)c(=O)[nH]n3C)CS(=O)(=O)C12` (stereo partly specified) had an IC50 of 630 nM. This compound also registered a k obs / 1 in assay [1] of 8600 M⁻¹ s⁻¹.
As to `CO[C@H]1C(=O)N2C(C(=O)OC(C)(C)C)=C(COC(=O)N[C@@H](Cc3ccccc3)C(=O)O)CS(=O)(=O)C12` (stereo partly specified), the midpoint of inhibition at Neutrophil elastase, the IC50, lay at 130 nM. In assay [2], this compound came in with a k obs / 1 of 63900 M⁻¹ s⁻¹.
For the compound `CO[C@H]1C(=O)N2C(C(=O)OC(C)(C)C)=C(CSc3nnc[nH]3)CS(=O)(=O)C12` (stereo partly specified), the IC50 against Neutrophil elastase was determined as 2400 nM.
As to `CO[C@H]1C(=O)N2C(C(=O)OC(C)(C)C)=C(COC(=O)C(C)(C)C)CS(=O)(=O)C12` (stereo partly specified), the k obs / 1 in assay [1] worked out at 15800 M⁻¹ s⁻¹.
`CO[C@H]1C(=O)N2C(C(=O)OC(C)(C)C)=C(COC(=O)NCc3ccccc3)CS(=O)(=O)C12` (stereo partly specified) had a k obs / 1 in assay [1] of 15100 M⁻¹ s⁻¹.
On Neutrophil elastase, `CO[C@H]1C(=O)N2C(C(=O)OC(C)(C)C)=C(CSc3nnc(C)s3)CS(=O)(=O)C12` (stereo partly specified) displayed an IC50 of 2230 nM. In assay [2], this compound showed a k obs / 1 of 7900 M⁻¹ s⁻¹.
`CO[C@H]1C(=O)N2C(C(=O)OC(C)(C)C)=C(CS(=O)(=O)c3ccccc3)CS(=O)(=O)C12` (stereo partly specified) gave an IC50 on Neutrophil elastase of 440 nM.
On the same count and under the same terms, in the case of `COCC1=C(C(=O)OC(C)(C)C)N2C(=O)[C@H](OC)C2S(=O)(=O)C1` (stereo partly specified) it was 1000 nM.
In assay [2], `CO[C@H]1C(=O)N2C(C(=O)OC(C)(C)C)=C(COC(=O)CCC(=O)O)CS(=O)(=O)[C@H]12` came in with a k obs / 1 of 13800 M⁻¹ s⁻¹.
In assay [1], `C=CCC1=C(C(=O)OC(C)(C)C)N2C(=O)[C@H](OC)C2S(=O)(=O)C1` (stereo partly specified) came in with a k obs / 1 of 6100 M⁻¹ s⁻¹.
For the compound `CO[C@H]1C(=O)N2C(C(=O)OC(C)(C)C)=C(CSc3nccn3C)CS(=O)(=O)C12` (stereo partly specified), at Neutrophil elastase, the IC50 stood at 2330 nM. Also, the k obs / 1 in assay [1] worked out at 1880 M⁻¹ s⁻¹.
